The text below walks through data of ChEMBL document CHEMBL5055631, “Antitumor properties of novel sesquiterpene lactone analogs as NFκB inhibitors that bind to the IKKβ ubiquitin-like domain (ULD)” (Eur J Med Chem, 2021).

The source made the active and inactive calls. No cut-off for these calls is given here.

For one test, the system named is SR. As to the kind of experiment: Anticancer activity against human SR cells assessed as cell growth inhibition incubated for 48 hrs by SRB method. Format: functional. In short, it runs like this: (§1)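 NCI-60 panel (DTP). Cells in RPMI 1640 with 5% FBS, 2 mM L-glutamine, seeded at 5,000–40,000 per well by doubling time and preincubated 24 h at 37 °C, 5% CO2. Time-zero plates TCA-fixed. DMSO stocks diluted in medium with gentamicin, tested at 100 μM, 10 μM, 1 μM, 0.1 μM and 10 nM for 48 h. Cells fixed with cold TCA, stained with SRB, absorbance read at 515 nm.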

A further test concerns MOLT-4. Nature of the test: Anticancer activity against human MOLT-4 assessed as cell growth inhibition incubated for 48 hrs by SRB method. Format: functional.
Test [1] relates to OV-MD-231. As to the kind of experiment: Antiproliferative activity against human OV-MD-231 cells assessed as inhibition of cell proliferation at 0.5 to 5 uM measured over 4 to 5 days by bromodeoxyuridine incorporation assay. Format: functional, cell-based. Particulars: dose 0.5-5 µM, time 4-5 day. The method, boiled down:
(§2)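 Seeded at 500–1000 cells/well, with treatment started one day after plating. Cells were exposed to a range of concentrations for 4–5 days, six wells per condition, and proliferation was read by BrdU incorporation ELISA. Data average two experiments of six technical replicates, and 2–4 biological replicates were run.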

The subject of a further test is TMD-231. As to the kind of experiment: Antiproliferative activity against human TMD-231 cells assessed as inhibition of cell proliferation at 0.5 to 5 uM measured over 4 to 5 days by bromodeoxyuridine incorporation assay. Format: functional, cell-based. Particulars: dose 0.5-5 µM, time 4-5 day. In short, it runs like this:
as §2

The test system of another test is HL-60(TB). As to the kind of experiment: Anticancer activity against human HL-60(TB) cells assessed as cell growth inhibition incubated for 48 hrs by SRB method. Format: functional. In general terms: The SRB assay estimates cell density from bound dye.
The test system of a further test is NCI-H460. As to the kind of experiment: Anticancer activity against human NCI-H460 cells assessed as cell growth inhibition incubated for 48 hrs by SRB method. It counts as functional. The method, boiled down:
as §1

A further test relates to COLO 205. Nature of the test: Anticancer activity against human COLO 205 cells assessed as cell growth inhibition incubated for 48 hrs by SRB method. Format: functional.
In the next test the test system is SF-295. Nature of the test: Anticancer activity against human SF-295 cells assessed as cell growth inhibition incubated for 48 hrs by SRB method. Format: functional. In short, it runs like this: as §1
In a further test the test system is MDA-MB-435. Nature of the test: Anticancer activity against human MDA-MB-435 cells assessed as cell growth inhibition incubated for 48 hrs by SRB method. It counts as functional. In short, it runs like this:
as §1

Another test deals with SK-MEL-28. As to the kind of experiment: Anticancer activity against human SK-MEL-28 cells assessed as cell growth inhibition incubated for 48 hrs by SRB method. Format: functional. The method, boiled down:
as §1

The next test deals with UACC-257. As to the kind of experiment: Anticancer activity against human UACC-257 assessed as cell growth inhibition incubated for 48 hrs by SRB method. Format: functional. The method, boiled down:
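NCI-60 panel, SRB assay. Cells grown in RPMI 1640 with 5% FBS and 2 mM L-glutamine, seeded at 5,000–40,000 cells/well depending on doubling time, and preincubated 24 h at 37 °C with 5% CO2. Time-zero plates were TCA-fixed. Compounds came from DMSO stocks and were tested at 100 μM, 10 μM, 1 μM, 0.1 μM and 10 nM for 48 h. Cells were fixed with cold TCA and stained with 0.4% SRB, and the dye was solubilized in 10 mM Tris base with A515 read.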

In a further test the test system is ACHN. As to the kind of experiment: Anticancer activity against human ACHN cells assessed as cell growth inhibition incubated for 48 hrs by SRB method. It counts as functional. The method, boiled down:
as §1

The next test deals with PC-3. As to the kind of experiment: Anticancer activity against human PC-3 cells assessed as cell growth inhibition incubated for 48 hrs by SRB method. Format: functional. In short, it runs like this: as §1
The subject of a further test is DU-145. Nature of the test: Anticancer activity against human DU-145 cells assessed as cell growth inhibition incubated for 48 hrs by SRB method. It counts as functional. The method, boiled down:
as §1

For the next test, the system named is T47D. Nature of the test: Anticancer activity against human T47D cells assessed as cell growth inhibition incubated for 48 hrs by SRB method. It counts as functional. The method, boiled down:
as §1

In test [2] the target is Inhibitor of nuclear factor kappa-B kinase subunit beta (Homo sapiens) (UniProt O14920). Nature of the test: Inhibition of IKKbeta-mediated NFkappaB activation in human M9-ENL1 cells assessed as inhibition of phosphorylation of p65 at SER-536 residue at 2.5 to 10 uM by immunoblotting analysis. It counts as cell-based. The following applies: dose 2.5-10 µM. In short, it runs like this: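 Primary M9-ENL AML cells were exposed for 6 h to 2.5, 5.0 and 10 μM, with PTL as reference. Lysates were run on 8–10% SDS-PAGE and transferred to PVDF. Blots were blocked in 5% milk/TBST and probed for phospho-p65 (Ser536). Analyses were done in triplicate.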
Chain of Inhibitor of nuclear factor kappa-B kinase subunit beta (Homo sapiens) (O14920 whole entry): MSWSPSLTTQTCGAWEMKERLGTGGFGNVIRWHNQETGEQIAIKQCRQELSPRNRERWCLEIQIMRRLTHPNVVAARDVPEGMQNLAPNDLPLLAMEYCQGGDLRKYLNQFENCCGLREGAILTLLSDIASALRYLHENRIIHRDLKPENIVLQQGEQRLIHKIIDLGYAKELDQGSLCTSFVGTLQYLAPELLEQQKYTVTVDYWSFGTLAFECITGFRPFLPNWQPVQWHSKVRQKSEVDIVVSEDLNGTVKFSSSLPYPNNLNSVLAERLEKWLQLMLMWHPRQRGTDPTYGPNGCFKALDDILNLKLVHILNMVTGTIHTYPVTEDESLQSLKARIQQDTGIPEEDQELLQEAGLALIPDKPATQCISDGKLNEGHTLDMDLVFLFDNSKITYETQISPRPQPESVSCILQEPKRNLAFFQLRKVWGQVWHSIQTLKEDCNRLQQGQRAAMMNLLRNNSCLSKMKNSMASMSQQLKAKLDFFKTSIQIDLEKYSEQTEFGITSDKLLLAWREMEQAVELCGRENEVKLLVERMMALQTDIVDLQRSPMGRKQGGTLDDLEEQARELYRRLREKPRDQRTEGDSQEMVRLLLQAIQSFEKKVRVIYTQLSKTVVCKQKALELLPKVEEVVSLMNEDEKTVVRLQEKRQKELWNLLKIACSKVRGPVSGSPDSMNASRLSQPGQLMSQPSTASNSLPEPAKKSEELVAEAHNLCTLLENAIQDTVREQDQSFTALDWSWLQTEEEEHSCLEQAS

A further test has as its system SUM149PT. Nature of the test: Antiproliferative activity against human SUM149PT cells assessed as inhibition of cell proliferation measured over 4 to 5 days by bromodeoxyuridine incorporation assay. Format: functional, cell-based. In short, it runs like this: as §2
Test [3] addresses Transcription factor p65 (Homo sapiens) (UniProt Q04206). As to the kind of experiment: Inhibition of TNFalpha-induced phosphorylation of p65 in human SUM149PT cells at 2 uM by ELISA assay. Format: cell-based.
For test [4] the target is unchanged. As to the kind of experiment: Inhibition of TNFalpha-induced p65 phosphorylation in human OV-MD-231 cells at 2 uM by ELISA assay. Format: cell-based. (In general: In an ELISA, binding on a coated surface is turned into a signal by an enzyme label.)
Test [5] concerns the target Inhibitor of nuclear factor kappa-B kinase subunit alpha (Homo sapiens) (UniProt O15111). Nature of the test: Inhibition of TNFalpha-induced IkKalpha in human SUM149PT cells at 0.5 to 2 uM by ELISA assay. Format: cell-based. The following applies: dose 0.5-2 µM.
For test [6], the system named is OV-MD-231. Nature of the test: Inhibition of NFkB binding with DNA in human […] cells assessed as reduction in NFkB-DNA binding at 2 uM measured over 3 hrs by electrophoretic mobility shift assay. Format: cell-based. The method, boiled down:
(§3)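 Cells were exposed to 0.5 and 2.0 μM for 3 h. EMSA was run on whole-cell lysates with 32P-labelled probes carrying NF-κB binding sites, and an SP-1 probe served as the specificity control.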
(In EMSA bound probe runs differently from free probe, usually more slowly.)

In test [7] the target is Nuclear factor NF-kappa-B p100 subunit (Homo sapiens) (UniProt Q00653). As to the kind of experiment: Inhibition of NFkB binding with DNA in human SUM149PT cells assessed as reduction in NFkB-DNA binding at 2 uM measured over 3 hrs by electrophoretic mobility shift assay. It counts as cell-based. The method, boiled down:
as §3

The subject of the next test is NCI-H322M. As to the kind of experiment: Anticancer activity against human NCI-H322M cells assessed as cell growth inhibition incubated for 48 hrs by SRB method. It counts as functional. The method, boiled down:
as §1

For the next test, the system named is OVCAR-3. Nature of the test: Anticancer activity against human OVCAR-3 cells assessed as cell growth inhibition incubated for 48 hrs by SRB method. Format: functional. The method, boiled down: as §1

Chain of Transcription factor p65 (Homo sapiens) (Q04206 whole entry): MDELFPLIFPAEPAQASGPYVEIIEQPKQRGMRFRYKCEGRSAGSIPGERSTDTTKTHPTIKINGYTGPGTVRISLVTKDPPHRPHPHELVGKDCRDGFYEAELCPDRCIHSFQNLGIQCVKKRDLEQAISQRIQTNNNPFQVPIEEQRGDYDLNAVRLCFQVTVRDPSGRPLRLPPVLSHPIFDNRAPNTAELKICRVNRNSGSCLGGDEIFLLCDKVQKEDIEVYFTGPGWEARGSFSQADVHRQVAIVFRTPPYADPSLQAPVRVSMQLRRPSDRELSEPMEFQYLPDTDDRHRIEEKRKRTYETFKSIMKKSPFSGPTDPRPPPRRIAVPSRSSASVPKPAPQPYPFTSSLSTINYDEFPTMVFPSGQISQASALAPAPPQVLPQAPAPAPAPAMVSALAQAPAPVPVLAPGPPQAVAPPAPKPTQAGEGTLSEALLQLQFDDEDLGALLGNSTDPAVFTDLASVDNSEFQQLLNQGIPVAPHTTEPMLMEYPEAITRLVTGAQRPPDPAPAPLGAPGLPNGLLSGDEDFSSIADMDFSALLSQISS
Chain of Inhibitor of nuclear factor kappa-B kinase subunit alpha (Homo sapiens) (O15111 whole entry): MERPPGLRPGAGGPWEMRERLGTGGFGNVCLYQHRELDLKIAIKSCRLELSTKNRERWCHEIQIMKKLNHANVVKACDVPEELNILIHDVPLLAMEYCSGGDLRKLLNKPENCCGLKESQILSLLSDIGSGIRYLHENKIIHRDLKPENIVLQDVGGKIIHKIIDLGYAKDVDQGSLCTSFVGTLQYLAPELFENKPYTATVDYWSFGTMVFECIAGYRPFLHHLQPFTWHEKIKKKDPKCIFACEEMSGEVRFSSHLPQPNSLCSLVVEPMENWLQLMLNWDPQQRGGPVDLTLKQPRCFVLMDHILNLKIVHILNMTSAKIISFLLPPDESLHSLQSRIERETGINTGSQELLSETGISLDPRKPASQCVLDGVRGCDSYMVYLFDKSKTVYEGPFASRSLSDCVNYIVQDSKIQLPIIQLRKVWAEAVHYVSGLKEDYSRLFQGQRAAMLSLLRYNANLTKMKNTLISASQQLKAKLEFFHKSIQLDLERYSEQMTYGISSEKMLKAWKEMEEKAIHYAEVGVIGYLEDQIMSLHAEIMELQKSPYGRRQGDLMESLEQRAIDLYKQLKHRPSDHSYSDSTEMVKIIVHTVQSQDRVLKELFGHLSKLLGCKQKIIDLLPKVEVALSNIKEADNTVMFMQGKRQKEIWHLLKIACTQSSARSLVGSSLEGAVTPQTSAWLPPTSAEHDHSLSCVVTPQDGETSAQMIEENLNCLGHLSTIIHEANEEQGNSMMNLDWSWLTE
Chain of Nuclear factor NF-kappa-B p100 subunit (Homo sapiens) (Q00653 whole entry): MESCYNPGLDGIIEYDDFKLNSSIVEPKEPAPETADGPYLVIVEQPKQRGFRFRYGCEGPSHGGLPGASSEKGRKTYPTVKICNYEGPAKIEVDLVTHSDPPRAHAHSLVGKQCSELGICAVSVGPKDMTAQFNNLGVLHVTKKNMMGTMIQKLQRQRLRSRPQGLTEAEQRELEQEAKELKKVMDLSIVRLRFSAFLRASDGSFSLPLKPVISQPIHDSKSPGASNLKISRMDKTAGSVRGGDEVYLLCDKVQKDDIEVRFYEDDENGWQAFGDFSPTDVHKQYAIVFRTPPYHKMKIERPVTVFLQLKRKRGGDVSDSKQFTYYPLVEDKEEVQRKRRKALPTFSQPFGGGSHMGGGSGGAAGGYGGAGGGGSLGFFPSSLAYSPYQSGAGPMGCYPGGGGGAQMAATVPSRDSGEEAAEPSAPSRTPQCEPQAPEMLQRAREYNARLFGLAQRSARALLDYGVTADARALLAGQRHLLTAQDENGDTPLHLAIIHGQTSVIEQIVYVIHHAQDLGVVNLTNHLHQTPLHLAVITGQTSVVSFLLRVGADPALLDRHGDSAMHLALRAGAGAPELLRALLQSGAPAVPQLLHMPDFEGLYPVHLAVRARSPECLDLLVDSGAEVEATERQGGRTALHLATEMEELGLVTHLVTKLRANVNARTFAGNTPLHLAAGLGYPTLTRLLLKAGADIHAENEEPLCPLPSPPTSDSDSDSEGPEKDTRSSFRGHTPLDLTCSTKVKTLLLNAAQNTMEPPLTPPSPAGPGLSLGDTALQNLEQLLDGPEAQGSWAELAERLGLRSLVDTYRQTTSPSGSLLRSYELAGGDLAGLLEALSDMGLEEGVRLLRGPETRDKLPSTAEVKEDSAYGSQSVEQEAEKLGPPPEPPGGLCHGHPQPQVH

Broadly, the GI50 is the concentration that inhibits growth by half. One may read the IC50 as the concentration that gives 50% inhibition. In the case of `C=C1C(=O)O[C@H]2[C@H]1CC/C(COC(=O)NCc1ccc(OC)cc1)=C\CC[C@@]1(C)O[C@@H]21`, the 50% growth inhibitory concentration (GI50) in the test on SR was found to be 0.3 µM; in the test with MOLT-4 it was 0.28 µM; in the test with HL-60(TB) it was 0.26 µM; in the test on NCI-H460, 2.74 µM; in the test on COLO 205 it was 0.24 µM; with SF-295, 10.8 µM. Moreover, the 50% growth inhibitory concentration (GI50) is 0.42 µM in the test on MDA-MB-435; 1.18 µM in the test with SK-MEL-28; 1.52 µM in the test on UACC-257; 0.18 µM with ACHN; 0.35 µM in the test on PC-3; 0.16 µM in the test with DU-145. Also, in the test with T47D, the concentration for 50% growth inhibition (GI50) worked out at 0.79 µM. In addition, the inhibition entry (with OV-MD-231 [1]; in the test with TMD-231; in test [3]; in [4]; in test [5]) was “Active” each time. The inhibition entry (in test [2]; with OV-MD-231 [6]; in test [7]) was “inactive” in each case. Moreover, the IC50 in the test with SUM149PT is less than 1 µM.
Turning to `C=C1C(=O)O[C@H]2[C@H]1CC/C(COC(=O)NCc1cc(OC)cc(OC)c1)=C\CC[C@@]1(C)O[C@@H]21`, the concentration for 50% growth inhibition (GI50) came out at 0.32 µM in the test on SR; 2 µM with MOLT-4; 1.69 µM in the test on HL-60(TB); 4.72 µM with NCI-H322M; 3.01 µM in the test on NCI-H460; 1.35 µM in the test on COLO 205. Also, the GI50 in the test with SF-295 was determined as 7.78 µM; in the test with MDA-MB-435, 1.99 µM; with SK-MEL-28, 1.66 µM; with UACC-257 it was 0.27 µM; in the test with OVCAR-3, 0.66 µM; in the test on ACHN, 1.7 µM. The concentration for 50% growth inhibition (GI50) was determined as 1.66 µM with PC-3, 1.51 µM with DU-145 and 4.12 µM in the test with T47D.
Take `C=C1C(=O)O[C@H]2[C@H]1CC/C(COC(=O)NCCc1ccc(OC)cc1)=C\CC[C@@]1(C)O[C@@H]21`: the GI50 in the test on SR stood at 2.07 µM; in the test on MOLT-4 it was 2.61 µM; in the test on HL-60(TB) it was 2.34 µM; in the test on NCI-H322M, 12.6 µM; with NCI-H460, 12.2 µM; with COLO 205, 1.94 µM. The 50% growth inhibitory concentration (GI50) with SF-295 amounted to 13.5 µM; in the test with MDA-MB-435, 3.53 µM; in the test on SK-MEL-28, 8.97 µM; in the test with UACC-257, 1.47 µM; in the test on ACHN, 1.76 µM; in the test on PC-3, 2.73 µM. The GI50 worked out at 1.76 µM with DU-145 and 13.8 µM in the test with T47D.
With `C=C1C(=O)O[C@H]2[C@H]1CC/C(COC(=O)NCc1ccccc1OC)=C\CC[C@@]1(C)O[C@@H]21`, the GI50 in the test with SR stood at 0.67 µM; with MOLT-4 it was 2.53 µM; in the test with HL-60(TB), 1.61 µM; with NCI-H460, 3.73 µM; with COLO 205, 1.75 µM; in the test with SF-295, 5.02 µM. The GI50 in the test on MDA-MB-435 was 1.7 µM; in the test on SK-MEL-28, 1.71 µM; with UACC-257, 1.35 µM; in the test on ACHN, 1.16 µM; with PC-3, 1.79 µM; in the test on DU-145, 1.68 µM. Also, the GI50 with T47D worked out at 3.4 µM.
